# Laboratory results reported in publication PMC4472004 (Molecular cancer therapeutics, 2014).
# Tests used:
# PC3pip tumors = assay: In vivo NIR imaging; parameters: species or system mice; conditions: coinjection; up to 1,000-fold excess of Cys-CO-Glu or PSMA-1; 100-fold excess of ZJ-MCC-Ahx-YYYG
# [1] = target: PSMA receptor on PC3pip cells (Homo sapiens, UniProt Q04609); assay: Competitive binding assay
# Procedure, shortened: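 PC3pip cells (PSMA-transduced PC3; RPMI-1640 with 2 mmol/L L-glutamine and 10% FBS, 37°C, 5% CO2), 5 × 10^5 per tube, incubated 1 h at 37°C with varying test compound concentrations plus 12 nmol/L [3H]-methyl-cysteine urea PSMA radioligand. Cells pelleted at 3,000 × g for 5 min at 4°C and washed 3× with cold PBS. Bound radioactivity by scintillation counting; IC50 from curve fitting.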
# PSMA receptor on PC3pip cells, sequence (Q04609 whole entry): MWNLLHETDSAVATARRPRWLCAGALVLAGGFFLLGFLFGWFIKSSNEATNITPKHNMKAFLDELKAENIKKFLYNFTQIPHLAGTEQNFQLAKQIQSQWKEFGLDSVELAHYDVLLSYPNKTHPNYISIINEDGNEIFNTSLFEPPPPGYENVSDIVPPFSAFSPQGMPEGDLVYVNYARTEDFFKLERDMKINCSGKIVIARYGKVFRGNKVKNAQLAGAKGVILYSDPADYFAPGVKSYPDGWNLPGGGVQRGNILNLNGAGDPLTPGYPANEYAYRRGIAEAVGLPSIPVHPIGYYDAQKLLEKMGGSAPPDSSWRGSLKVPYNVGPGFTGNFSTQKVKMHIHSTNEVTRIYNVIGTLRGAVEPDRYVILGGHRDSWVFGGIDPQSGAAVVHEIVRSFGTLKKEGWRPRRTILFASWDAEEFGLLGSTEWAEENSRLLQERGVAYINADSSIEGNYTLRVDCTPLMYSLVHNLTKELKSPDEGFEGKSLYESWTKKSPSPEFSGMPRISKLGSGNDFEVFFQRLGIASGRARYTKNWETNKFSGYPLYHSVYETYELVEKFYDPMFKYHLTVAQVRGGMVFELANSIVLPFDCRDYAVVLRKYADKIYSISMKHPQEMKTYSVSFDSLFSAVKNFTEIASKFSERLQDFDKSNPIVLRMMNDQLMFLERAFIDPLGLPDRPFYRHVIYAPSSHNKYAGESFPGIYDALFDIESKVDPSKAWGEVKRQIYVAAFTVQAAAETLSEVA
IC50 [1],Compound,effectiveness as in vivo competitor of the PSMA-1–NIR probes (PC3pip tumors),binding affinity better than the parent ligand Cys-CO-Glu ([1]; ratio of IC50 values)
,Glu-CO-Glu'-Amc-Ahx-Glu-Glu-Glu-Lys-NH2 [PSMA-1],unable to achieve effective competition,4.3 fold
9.93 ± 0.07 nM,"NCCCC[C@H](NC(=O)N[C@@H](CCC(=O)O)C(=O)O)C(=O)O [Cys-CO-Glu, (S)-2-(3-((S)-5-amino-1-carboxypentyl)ureido)pentanedioic acid]",unable to achieve effective competition,
